From publication PMC3356170 (International Journal of Nanomedicine, 2012)

What was measured:
[1] = Pharmacokinetics of two formulations in rats; assay type: in vivo, Sprague-Dawley (SD) rats
How it was run: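 SD rats (N = 6 per group) received 5 mg/kg intravenously or orally, dissolved in 0.9% NaCl. Blood was taken at set time points and centrifuged (3500 rpm, 10 min). Plasma (180 μL) was mixed with cantharidin internal standard and methanol (800 μL) and spun at 10,000 rpm for 10 min. NCTD was measured by LC-MS/MS (C18, 35°C; MRM m/z 185.0→141.1) against matrix-matched calibration from 0.1025 to 10.25 μg/mL, using peak-area ratio to internal standard. Group means gave parameters.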

[2] = Tissue distribution and elimination in mice; assay type: in vivo, ICR mice; conditions: after intravenous administration (table title)
How it was run: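 ICR mice (six per group) were used. Blood was drawn from the eye socket vein at each sampling time. After cervical dislocation, heart, liver, kidney, spleen and lung were excised, rinsed in saline, blotted and weighed. Bile was taken from the gall bladder by syringe. Tissues and fluids were homogenized and processed as for plasma. NCTD was quantified by LC-MS/MS.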

[3] = Survival time and urine output of dosed rats; assay type: in vivo
[4] = intravenous administration (5 mg/kg), N = 6, mean ± SD
[5] = oral administration (5 mg/kg), N = 6, mean ± SD

O=C1OC(=O)[C@H]2[C@@H]1[C@@H]1CC[C@H]2O1 [NCTD, Norcantharidin]
AUC0-t [1, 4]: 9790 ± 1260 ng·h/mL | AUC0-∞ [1, 4]: 10770 ± 2340 ng·h/mL | CL [1, 4]: 0.12 ± 0.02 L/h | MRT [1, 4]: 0.34 ± 0.10 h | Vd [1, 4]: 0.82 ± 0.45 L/kg | t1/2(α) distribution half-life [1, 4]: 0.26 ± 0.06 h | t1/2(β) [1, 4]: 2.63 ± 0.82 h | AUC0-t [1, 5]: 3850 ± 660 ng·h/mL | AUC0-∞ [1, 5]: 3870 ± 690 ng·h/mL | CL [1, 5]: 0.32 ± 0.05 L/h | Cmax [1, 5]: 1210 ± 230 ng/mL | MRT [1, 5]: 5.49 ± 4.58 h | Tmax [1, 5]: 1.50 ± 0.44 h | Vd [1, 5]: 9.48 ± 6.59 L/kg | t1/2(a) [1, 5]: 0.56 ± 0.43 h | t1/2(α) [1, 5]: 0.72 ± 0.68 h | t1/2(β) [1, 5]: 5.08 ± 4.79 h | oral bioavailability ([1]; oral versus intravenous administration, 5 mg/kg): 39.3% | Te (targeted efficiency) ([2]; Bile): 2.33 | Te (targeted efficiency) ([2]; Blood): 30.74 | Te (targeted efficiency) ([2]; Heart): 14.99 | Te (targeted efficiency) ([2]; Kidney): 11.72 | Te (targeted efficiency) ([2]; Liver): 10.07 | Te (targeted efficiency) ([2]; Lung): 22.72 | Te (targeted efficiency) ([2]; Spleen): 7.44 | survival time of rats ([3]; NCTD group): about 24 hours | urine output compared with normal rats ([3]; after dosing): one-third of normal
